Source: ChEMBL document CHEMBL4428038, “Overcoming chloroquine resistance in malaria: Design, synthesis and structure-activity relationships of novel chemoreversal agents” (Eur J Med Chem, 2016)
pEC50, pIC50: −log10 of the molar value. The source made the active and inactive calls. The calls are words filed in the database; no cut-off is given here.

How the values were obtained:
[1] = tested on: T1, Chloroquine resistance transporter (Plasmodium falciparum), Q9N623 [K76T]; assay: Inhibition of CRT K76T mutant in chloroquine/artemisinin-resistant Plasmodium falciparum NHP4773 assessed as reversal of chloroquine resistance by measuring reduction in chloroquine IC50 at 500 nM relative to chloroquine alone
T1 sequence (whole entry): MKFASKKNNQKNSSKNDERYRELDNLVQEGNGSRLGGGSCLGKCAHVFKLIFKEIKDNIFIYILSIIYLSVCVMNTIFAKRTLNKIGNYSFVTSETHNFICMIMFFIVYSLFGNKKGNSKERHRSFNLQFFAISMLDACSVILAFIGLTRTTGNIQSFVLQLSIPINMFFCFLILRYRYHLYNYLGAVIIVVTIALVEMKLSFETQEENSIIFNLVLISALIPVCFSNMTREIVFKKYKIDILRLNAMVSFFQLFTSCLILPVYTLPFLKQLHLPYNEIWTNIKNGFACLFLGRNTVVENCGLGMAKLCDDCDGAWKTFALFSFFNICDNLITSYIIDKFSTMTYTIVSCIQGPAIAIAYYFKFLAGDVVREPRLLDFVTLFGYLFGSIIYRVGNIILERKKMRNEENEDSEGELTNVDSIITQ

Plasmodium falciparum [2] = assay: Intrinsic antimalarial activity against chloroquine-resistant Plasmodium falciparum K1 isolate MRA-159 harboring CRT CVIET haplotype mutant assessed as reduction in parasite viability at 500 nM; type: functional, organism-based
Plasmodium falciparum [3] = assay: Intrinsic antimalarial activity against chloroquine-sensitive Plasmodium falciparum HB3 isolate MRA-155 assessed as reduction in parasite viability at 500 nM; type: functional, organism-based
[4] = Therapeutic index, ratio of IC50 for TAMH to EC50 for chloroquine-resistant Plasmodium falciparum K1 isolate MRA-159 CRT CVIET haplotype mutant; type: toxicity; conditions: mouse, TAMH cells; read-out: Ratio IC50/EC50
In short: (§1)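 Host-cell IC50 was measured by ATP-luminescence viability assay in TAMH hepatocytes (mean of n = 4 independent determinations) or AC10 cardiomyocytes. Each IC50 was divided by the K1 EC50, the concentration of chemoreversal agent that halves the chloroquine concentration needed for 50% parasite inhibition.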

[5] = Cytotoxicity against human AC10 cells assessed as reduction in cell viability by CellTiter-Glo assay; type: cell-based
In short: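 For TAMH (hepatocyte line) and AC10 (cardiomyocyte line), viability was read by ATP luminescence (CellTiter-Glo), and the value reported is IC50.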

[6] = Permeability of compound incubated for 6 hrs at pH 7.4 by PAMPA; type: ADME; conditions: read-out: Peff
Plasmodium falciparum [7] = assay: Potentiation of chloroquine-induced antimalarial activity against chloroquine-sensitive Plasmodium falciparum 3D7 isolate MRA-102 assessed as reduction in chloroquine IC50 at 500 nM relative to chloroquine alone; type: functional
Plasmodium falciparum [8] = assay: Intrinsic antimalarial activity against chloroquine-resistant Plasmodium falciparum Dd2 isolate MRA-156 harboring CRT K76T mutant assessed as reduction in parasite viability at 500 nM; type: functional, organism-based
[9] = Permeability of compound incubated for 16 hrs at pH 7.4 by PAMPA; type: ADME; conditions: read-out: Peff
Plasmodium falciparum K1 [10] = assay: Inhibition of CRT CVIET haplotype mutant in Plasmodium falciparum K1 isolate MRA-159 infected in erythrocytes assessed as chloroquine-coumarin probe accumulation at 10 uM after 10 hrs by Hoechst 33342 staining based flow cytometry (reference value: 35.57 +/- 3.84%); type: cell-based; parameters: scale not given: the % may be the effect or the level left
In short: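 Infected erythrocyte cultures at 2.5% hematocrit and 7–12% parasitemia, synchronized to late-ring/early-trophozoite stage, were incubated with chloroquine-coumarin probe plus test agent for 10 h at 37 C. Cells were then washed, resuspended in PBS and read by flow cytometry (405 nm excitation, 450/50 filter). Hoechst-stained duplicate wells set parasitemia. Uptake = % infected erythrocytes fluorescent. Controls: PBS (negative), desipramine and parent compound (positive). ≥3 independent experiments; mean ± SEM.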

Plasmodium falciparum [11] = assay: Intrinsic antimalarial activity against chloroquine-sensitive Plasmodium falciparum 3D7 isolate MRA-102 assessed as reduction in parasite viability at 500 nM; type: functional, organism-based
Plasmodium falciparum [12] = assay: Potentiation of chloroquine-induced antimalarial activity against chloroquine-sensitive Plasmodium falciparum 3D7 isolate MRA-102 assessed as concentration required for 50% reduction in chloroquine IC50 at 500 nM relative to chloroquine alone; type: functional, organism-based
[13] = tested on: T1, Chloroquine resistance transporter (Plasmodium falciparum), Q9N623 [K76T]; assay: Inhibition of CRT K76T mutant in chloroquine/artemisinin-resistant Plasmodium falciparum ARS272 assessed as reversal of chloroquine resistance by measuring reduction in chloroquine IC50 at 500 nM relative to chloroquine alone
Plasmodium falciparum [14] = assay: Intrinsic antimalarial activity against chloroquine-resistant Plasmodium falciparum NHP4559 harboring CRT K76T mutant assessed as reduction in parasite viability at 500 nM; type: functional, organism-based
[15] = Inhibition of CRT CVIET haplotype mutant in chloroquine-resistant Plasmodium falciparum K1 isolate MRA-159 assessed as reversal of chloroquine resistance by measuring reduction in chloroquine IC50 relative to chloroquine alone
In short: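 Chloroquine IC50 was determined in the presence of a fixed 500 nM chemoreversal agent, against chloroquine alone. The RMI is the ratio of chloroquine IC50 with agent to chloroquine IC50 alone. Mean of n = 3; two-tailed t test versus chloroquine without agent.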

Plasmodium falciparum [16] = assay: Intrinsic antimalarial activity against chloroquine/artemisinin-resistant Plasmodium falciparum ARS233 harboring CRT K76T mutant assessed as reduction in parasite viability at 500 nM; type: functional, organism-based
Plasmodium falciparum [17] = assay: Potentiation of chloroquine-induced antimalarial activity against chloroquine-sensitive Plasmodium falciparum HB3 isolate MRA-155 assessed as reduction in chloroquine IC50 at 500 nM relative to chloroquine alone; type: functional
[18] = Therapeutic index, ratio of IC50 for human AC10 cells to EC50 for chloroquine-resistant Plasmodium falciparum K1 isolate MRA-159 CRT CVIET haplotype mutant; type: toxicity; conditions: read-out: Ratio IC50/EC50; in short: as §1
Plasmodium falciparum [19] = assay: Intrinsic antimalarial activity against chloroquine/artemisinin-resistant Plasmodium falciparum ARS272 harboring CRT K76T mutant assessed as reduction in parasite viability at 500 nM; type: functional, organism-based
Plasmodium falciparum K1 [20] = assay: Inhibition of CRT CVIET haplotype mutant in chloroquine-resistant Plasmodium falciparum K1 isolate MRA-159 assessed as reversal of chloroquine resistance by measuring reduction in chloroquine IC50 at 500 nM relative to chloroquine alone
[21] = tested on: T1, Chloroquine resistance transporter (Plasmodium falciparum), Q9N623 [K76T]; assay: Inhibition of CRT K76T mutant in chloroquine/artemisinin-resistant Plasmodium falciparum ARS233 assessed as reversal of chloroquine resistance by measuring reduction in chloroquine IC50 at 500 nM relative to chloroquine alone
[22] = Resistance index, ratio of chloroquine IC50 for intermediate chloroquine-resistant Plasmodium falciparum 7G8 isolate MRA-154 CRT SVMNT haplotype mutant to chloroquine IC50 for chloroquine-sensitive Plasmodium falciparum 3D7 isolate MRA-102 at 500 nM
In short: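 Chloroquine IC50 was measured with the chemoreversal agent fixed at 500 nM in K1 or 7G8 and in sensitive 3D7 (means, n = 3). The resistance ratio is the chloroquine IC50 in K1 or 7G8 divided by the chloroquine IC50 in 3D7.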

Plasmodium falciparum [23] = assay: Intrinsic antimalarial activity against chloroquine/artemisinin-resistant Plasmodium falciparum NHP4773 harboring CRT K76T mutant assessed as reduction in parasite viability at 500 nM; type: functional, organism-based

In the case of c1ccc(CN[C@@H]2C3CCN(CC3)[C@@H]2Cc2ccccc2)cc1 (relative stereo), the Ratio IC50 [1] was 0.45, the Activity (Plasmodium falciparum [2]) was “inactive” and the Activity (Plasmodium falciparum [3]) was “inactive”. For the same compound, the selectivity ratio [4] was over 588, the pIC50 [5] was 4.15 and the Papp at 6 h [6] was 19.2 ×10⁻⁶ cm/s. The “Ratio IC50” value (Plasmodium falciparum [7]) was 1.26, the Activity (Plasmodium falciparum [8]) was “inactive” and the Papp at 16 h [9] was 14.5 ×10⁻⁶ cm/s. For the same compound, the Activity (Plasmodium falciparum K1 [10]) was 83.4%, the Activity (Plasmodium falciparum [11]) was “inactive” and the Activity (Plasmodium falciparum [12]) was “inactive”. For the same compound, the Ratio IC50 [13] was 0.43, the Activity (Plasmodium falciparum [14]) was “inactive” and the pEC50 [15] was 6.77. The Activity (Plasmodium falciparum [16]) was “inactive”, the “Ratio IC50” value (Plasmodium falciparum [17]) was 1.12 and the selectivity ratio [18] was 420. The Activity (Plasmodium falciparum [19]) was “inactive”, the Ratio IC50 (Plasmodium falciparum K1 [20]) was 0.39 and the Ratio IC50 [21] was 0.43. For the same compound, the Ratio IC50 [22] was 3.9 and the Activity (Plasmodium falciparum [23]) was “inactive”.
